Measured values published in ChEMBL document CHEMBL1157184, “Hymenoic acid, a novel specific inhibitor of human DNA polymerase lambda from a fungus of Hymenochaetaceae sp” (Bioorg Med Chem, 2008).
Active and inactive are the calls of the source.

Key:
Homo sapiens [1] = organism: Homo sapiens; assay: Inhibition of human DNA polymerase gamma at 200 uM
How it was run: (§1)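 Compound dissolved in DMSO and sonicated 30 s, then held with each polymerase (final 0.05 U) in 50 mM Tris-HCl pH 7.5, 1 mM DTT, 50% glycerol, 0.1 mM EDTA at 0 °C for 10 min. Reaction with poly(dA)/oligo(dT)12-18 and dTTP ran 60 min at 37 °C (Taq at 74 °C). Activity relative to no-compound control; means ± SEM, four independent experiments.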

[2] = target: T1, DNA polymerase eta (Homo sapiens) (UniProt Q9Y253); assay: Inhibition of human DNA polymerase eta at 200 uM; how it was run: as §1
T1 sequence (whole entry): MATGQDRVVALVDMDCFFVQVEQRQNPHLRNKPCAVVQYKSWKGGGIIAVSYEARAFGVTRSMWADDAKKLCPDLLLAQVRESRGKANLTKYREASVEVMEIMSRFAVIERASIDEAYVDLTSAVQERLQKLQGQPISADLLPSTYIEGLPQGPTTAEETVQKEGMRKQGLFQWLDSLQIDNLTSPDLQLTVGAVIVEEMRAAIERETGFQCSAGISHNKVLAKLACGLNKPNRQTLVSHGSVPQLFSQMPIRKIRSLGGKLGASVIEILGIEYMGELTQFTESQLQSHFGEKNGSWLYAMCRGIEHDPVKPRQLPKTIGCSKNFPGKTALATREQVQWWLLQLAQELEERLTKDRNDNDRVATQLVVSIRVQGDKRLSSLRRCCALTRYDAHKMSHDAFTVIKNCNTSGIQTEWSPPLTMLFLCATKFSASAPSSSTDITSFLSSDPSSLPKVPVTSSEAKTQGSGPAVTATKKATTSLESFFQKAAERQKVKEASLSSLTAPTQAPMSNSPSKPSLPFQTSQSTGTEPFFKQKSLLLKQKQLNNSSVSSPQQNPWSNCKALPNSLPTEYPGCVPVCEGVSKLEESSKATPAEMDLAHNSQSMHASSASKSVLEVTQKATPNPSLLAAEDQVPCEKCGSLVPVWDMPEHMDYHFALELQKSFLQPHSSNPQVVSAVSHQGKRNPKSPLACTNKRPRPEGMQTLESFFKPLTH

Homo sapiens [3] = organism: Homo sapiens; assay: Inhibition of human DNA polymerase epsilon at 200 uM; how it was run: as §1
[4] = target: DNA polymerase I, thermostable (Thermus aquaticus) (UniProt P19821); assay: Inhibition of Taq polymerase at 200 uM; how it was run: as §1
Sequence of DNA polymerase I, thermostable (Thermus aquaticus) (P19821 whole entry): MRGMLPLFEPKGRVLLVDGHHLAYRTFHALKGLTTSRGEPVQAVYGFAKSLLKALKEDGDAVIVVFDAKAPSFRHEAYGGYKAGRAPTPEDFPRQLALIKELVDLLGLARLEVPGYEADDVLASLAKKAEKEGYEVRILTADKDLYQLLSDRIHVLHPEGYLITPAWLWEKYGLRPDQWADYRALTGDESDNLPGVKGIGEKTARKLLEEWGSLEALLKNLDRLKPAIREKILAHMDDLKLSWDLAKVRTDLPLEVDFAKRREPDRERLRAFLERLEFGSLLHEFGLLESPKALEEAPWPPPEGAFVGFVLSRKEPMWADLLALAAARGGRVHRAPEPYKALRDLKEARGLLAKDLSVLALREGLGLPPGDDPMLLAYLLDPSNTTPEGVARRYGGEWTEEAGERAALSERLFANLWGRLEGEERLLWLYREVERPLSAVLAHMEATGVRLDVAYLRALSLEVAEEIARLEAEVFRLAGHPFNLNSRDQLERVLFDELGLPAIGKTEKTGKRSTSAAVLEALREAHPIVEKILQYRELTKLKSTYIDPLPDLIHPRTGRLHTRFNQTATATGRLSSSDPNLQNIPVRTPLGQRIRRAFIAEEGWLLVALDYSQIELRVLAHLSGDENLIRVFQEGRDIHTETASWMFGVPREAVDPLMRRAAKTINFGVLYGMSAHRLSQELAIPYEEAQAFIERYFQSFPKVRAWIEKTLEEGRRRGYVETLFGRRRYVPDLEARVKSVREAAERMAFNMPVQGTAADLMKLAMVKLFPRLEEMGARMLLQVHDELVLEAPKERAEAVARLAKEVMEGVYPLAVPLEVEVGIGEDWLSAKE

Escherichia coli [5] = assay: Inhibition of Escherichia coli T4 DNA polymerase at 200 uM; how it was run: as §1
Escherichia coli [6] = assay: Inhibition of Escherichia coli DNA polymerase I Klenow fragment at 200 uM; how it was run: as §1
Mus musculus = organism: Mus musculus; assay: Inhibition of mouse inosine 5-monophosphate dehydrogenase type 2 at 200 uM
How it was run: (§2)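 Each enzyme (0.05 U) was incubated with 200 μM compound. Activity was expressed as a percentage of the activity without compound (100%). Means ± SEM of four independent experiments.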

[7] = target: T2, DNA polymerase alpha subunit B (Bos taurus) (UniProt Q58D13); assay: Inhibition of primase activity of calf polymerase alpha at 200 uM
T2 sequence (whole entry): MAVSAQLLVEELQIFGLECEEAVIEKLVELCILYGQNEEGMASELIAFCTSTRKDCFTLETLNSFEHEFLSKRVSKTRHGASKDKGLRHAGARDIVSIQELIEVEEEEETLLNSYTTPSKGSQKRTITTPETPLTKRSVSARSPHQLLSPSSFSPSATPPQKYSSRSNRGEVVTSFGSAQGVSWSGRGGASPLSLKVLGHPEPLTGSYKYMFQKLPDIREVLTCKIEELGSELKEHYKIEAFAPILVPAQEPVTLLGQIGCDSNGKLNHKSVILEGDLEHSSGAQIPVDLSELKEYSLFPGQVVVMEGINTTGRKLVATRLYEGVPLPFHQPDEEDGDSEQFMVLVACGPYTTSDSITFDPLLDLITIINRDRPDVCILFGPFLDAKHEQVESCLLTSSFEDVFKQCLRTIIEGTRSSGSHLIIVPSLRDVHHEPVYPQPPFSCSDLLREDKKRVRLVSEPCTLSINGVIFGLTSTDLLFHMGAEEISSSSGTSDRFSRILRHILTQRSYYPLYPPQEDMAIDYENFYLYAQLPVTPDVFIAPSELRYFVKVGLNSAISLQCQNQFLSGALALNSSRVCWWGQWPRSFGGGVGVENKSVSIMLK

Homo sapiens [8] = organism: Homo sapiens; assay: Inhibition of human topoisomerase type 2 at 200 uM; how it was run: as §2
[9] = test system: Brassica oleracea var. botrytis; assay: Inhibition of cauliflower DNA polymerase epsilon at 200 uM; how it was run: as §1
Homo sapiens [10] = organism: Homo sapiens; assay: Inhibition of human telomerse at 200 uM; how it was run: as §2
[11] = target: T2, DNA polymerase alpha subunit B (Bos taurus); assay: Inhibition of calf DNA polymerase alpha at 200 uM; how it was run: as §1

Measured: Activity

C/C(=C\CC[C@H](C)C(=O)O)[C@H]1CC[C@H](C(=O)O)CC1
inactive: all assays above
